The source of these data is ChEMBL document CHEMBL3734704, “Synthesis and Biological Evaluation of Novel Bouchardatine Derivatives as Potential Adipogenesis/Lipogenesis Inhibitors for Antiobesity Treatment” (J Med Chem, 2015).

Data set [1] can be described thus: Decrease in triglyceride level in mouse 3T3L1 preadipocytes compound treated for 6 days measured on day 6 by oil red O staining based microscopic analysis. Format: functional, cell-based. The method, boiled down:
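3T3-L1 preadipocytes, 2 days post-confluent, treated at 0.01-10.0 µM for 6 days of differentiation, with compound added Day 0 and renewed Day 3. On Day 6, TG measured by TG assay (per protein) and confirmed by Oil Red O staining; n = 3.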

A short description of data set [2]: Decrease in triglyceride level in mouse 3T3L1 cells during all developmental stages at 0.5 uM for 9 days. The class given is functional, cell-based. Conditions: 3T3-L1. In a few lines:
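During 3T3-L1 differentiation with compound present (0.5 µM, or 5 µM for one compound), cells were collected and counted every day and triglyceride content was measured by TG assay.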

A short description of data set [3]: Downregulation of FAS level in mouse 3T3L1 cells after 6 days by western blot analysis. The class given is functional, cell-based. Conditions: 3T3-L1. The method, boiled down: (§1)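 3T3-L1 preadipocytes incubated in adipogenic cocktail with or without compound (0.3, 1.0, 3.0 µM) for the stated periods. Protein levels measured by Western blot (RIPA lysis, PVDF, BSA block, primary 16 h at 4 °C, HRP secondary), normalized to GAPDH/Tubulin and expressed relative to controls; n = 3.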

A short description of data set [4]: Downregulation of CaMKKalpha expression in mouse 3T3L1 cells by western blot analysis. Format: functional, cell-based. The following applies: 3T3-L1.
A short description of data set [5]: Cell cycle arrest in mouse 3T3L1 cells assessed as number of cells at S phase at 0.3 uM after 24 hrs by flow cytometry (reference value: 18.1%). The class given is functional, cell-based. Conditions: 3T3-L1.
Data set [6] in a line: Downregulation of SREBP-1c mRNA level in mouse 3T3L1 cells at 3 uM after 24 hrs by RT-PCR analysis. The class given is functional, cell-based. The following applies: 3T3-L1. In a few lines:
(§2)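 3T3-L1 preadipocytes in adipogenic cocktail with compound (0.3-3.0 µM; 3 µM for the 2 h and 24 h time course). Total RNA extracted, cDNA made from 1 µg RNA with oligo primer, then PCR: 95 °C 10 min, 35 cycles of 95 °C 30 s, annealing 45 s, 72 °C 1 min, final 72 °C 10 min. Normalized to actin; n = 3.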

The test system of data set [7] is 3T3-L1. Put plainly: Induction of apoptosis in mouse 3T3L1 cells assessed as early apoptotic cells at 0.3 uM after 24 hrs by annexin-V-FITC and PI staining based flow cytometry (reference value: 0.56%). The class given is functional. In general terms: Flow cytometry measures light scatter and fluorescence of single cells or particles in a stream.
The next data set has as its system HepG2. Put plainly: Decrease in triglyceride level in human HepG2 cells at 1 uM after 24 hrs by GPO-POD assay in presence of 0.5 mM oleic acid sodium. The class given is functional. The method, boiled down:
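HepG-2 cells seeded, then after 24 h exposed to 0.5 mM oleic acid sodium plus compound (1 µM; dose series up to 10 µM) for 24 h, DMSO vehicle. Cells lysed in 0.2% Triton X-100 for 1 h, sonicated, centrifuged. Triglyceride measured by GPO-POD kit and cholesterol by kit, both normalized to BCA protein; n = 3.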

Data set [8] relates to 3T3-L1. Nature of the data set: Induction of apoptosis in mouse 3T3L1 cells assessed as early apoptotic cells at 1 uM after 24 hrs by annexin-V-FITC and PI staining based flow cytometry (reference value: 0.56%). The class given is functional.
Data set [9] can be described thus: Downregulation of PPAR-gamma mRNA level in mouse 3T3L1 cells at 3 uM after 24 hrs by RT-PCR analysis. Format: functional, cell-based. The following applies: 3T3-L1. In a few lines: as §2
Data set [10] is described as follows: Downregulation of SREBP-1c mRNA level in mouse 3T3L1 cells at 0.3 to 3 uM after 24 hrs by RT-PCR analysis. The class given is functional, cell-based. Conditions: 3T3-L1. The method, boiled down: as §2
Data set [11] has as its system 3T3-L1. Nature of the data set: Decrease in lipid droplet accumulation in mouse 3T3L1 cells at 1 uM measured during 0 to 3,0 to 6,0 to 9, 3 to 6, 3 to 9 and 6 to 9 days by oil red O staining based microscopic analysis. The class given is functional, cell-based. The method, boiled down:
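3T3-L1 cells given 1 µM compound during day 0-3, 0-6, 0-9, 3-6, 3-9 or 6-9 of differentiation. On Day 9, intracellular lipid measured by TG assay (Triton lysate, GPO-POD kit, per protein) and by Oil Red O staining with microscopy; n = 3.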

Data set [12] addresses T1, Serine/threonine-protein kinase STK11 (Mus musculus) (UniProt Q9WTK7).
T1 sequence (whole entry): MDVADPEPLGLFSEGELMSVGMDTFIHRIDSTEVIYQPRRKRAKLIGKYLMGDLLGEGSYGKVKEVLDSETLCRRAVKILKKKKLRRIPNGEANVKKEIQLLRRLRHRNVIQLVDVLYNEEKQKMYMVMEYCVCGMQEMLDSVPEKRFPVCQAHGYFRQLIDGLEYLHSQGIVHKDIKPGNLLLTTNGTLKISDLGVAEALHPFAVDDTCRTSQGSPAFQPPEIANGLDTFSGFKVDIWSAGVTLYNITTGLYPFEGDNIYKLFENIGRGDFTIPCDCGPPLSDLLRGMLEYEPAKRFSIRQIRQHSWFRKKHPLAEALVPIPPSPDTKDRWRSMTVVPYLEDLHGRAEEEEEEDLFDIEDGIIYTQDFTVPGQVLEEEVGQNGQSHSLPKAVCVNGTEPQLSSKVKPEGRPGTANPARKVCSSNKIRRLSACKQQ
Nature of the data set: Activation of LKB1-mediated AMPK in mouse 3T3L1 cells assessed as increase in phophorylated AMPK alpha at Thr 172 residue level at 3 uM by western blot analysis. Format: cell-based. The following applies: 3T3-L1, TDE = time-dependent effect. The method, boiled down: (§3)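 3T3-L1 preadipocytes held in adipogenic cocktail with or without compound at 3 µM, time course (10 min, 2 h, 24 h) during differentiation. Lysis in RIPA with protease/phosphatase inhibitors, SDS-PAGE, PVDF, BSA block, primary antibody 16 h at 4 °C, HRP secondary. Bands normalized to GAPDH, with the 10 min DMSO group set as 100%; n = 3.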

Data set [13] is described as follows: Downregulation of SREBP-1c level in mouse 3T3L1 cells at 0.3 to 3 uM after 3 days by western blot analysis. The class given is functional, cell-based. Conditions: 3T3-L1. In a few lines:
as §1
A general note: Immunoblotting shows a protein as a band on a membrane.

For data set [14], the target named is T1, Serine/threonine-protein kinase STK11 (Mus musculus). Nature of the data set: Activation of LKB1-mediated AMPK in mouse 3T3L1 cells assessed as increase in phophorylated AMPK alpha at Thr 172 residue level at 3 uM after 10 mins by western blot analysis. Format: cell-based. Conditions: 3T3-L1. In a few lines: as §3
The test system of a further data set is HeLa. Put plainly: Drug uptake in human HeLa cells measured from 5 mins to 1 hr by fluorescence analysis. Format: ADME, cell-based.

Each structure is given as a SMILES string. Active and inactive are the calls of the source. The calls are words filed in the database; no cut-off is given here.

For `O=Cc1c(-c2nc(NCCN3CCCC3)c3ccccc3n2)[nH]c2ccccc12`, the inhibition result in [1] (3T3-L1) and in [3] was “Dose-dependent effect” throughout. The concentration giving a half-maximal response (EC50) (as a rule, the concentration needed to bring the measured effect to its halfway point) in [1] (3t3-l1) was 17 nM. The inhibition entry (in data set [2]; in data set [4]; in [6]; in data set [9]; in data set [10]; in the data set on 3T3-L1 [11]) was “Active” throughout. Moreover, the inhibition result in data set [13] was “Active”. The Activity in data set [5] was 6.4%; with 3T3-L1 [7], 1.58%; in the data set on 3T3-L1 [8], 0.84%; in [12], “tde”. The “inhibition (INH)” value with HepG2 was found to be 70%. In addition, in data set [14], the result was Active. Moreover, in the data set with HeLa, the Drug uptake result is “Active”.
